Laboratory results taken from ChEMBL document CHEMBL1153755, “Convenient synthesis and antimicrobial evaluation of some novel 2-substituted-3-methylbenzofuran derivatives” (2009).
≈ marks a conversion by molar mass, not a printed value.

How the values were obtained:
Type in all cases: functional
Aspergillus niger [1] = assay: Antimicrobial activity against Aspergillus niger by serial dilution technique
Candida albicans [2] = assay: Antifungal activity against Candida albicans at 100 ug after 24 to 48 hrs by diffusion agar technique; conditions: read-out: IZ
Summary of the method: (§1)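 Fungal isolates (RCMB collection) are seeded into malt extract agar (pH 5.4) and tested by hole-plate diffusion. Each 1 cm well receives 100 μL of a 5 mg/ml DMSO solution, with DMSO as control. Plates sit 1 h at 4 °C, then incubate at 28 °C. Zone diameter is measured after 24-48 h. Terbinafin is the standard.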

Penicillium italicum [3] = assay: Antifungal activity against Penicillium italicum at 100 ug after 24 to 48 hrs by diffusion agar technique; conditions: read-out: IZ; summary of the method: as §1
Staphylococcus aureus [4] = assay: Antibacterial activity against Staphylococcus aureus at 100 ug after 24 to 48 hrs by diffusion agar technique; conditions: read-out: IZ
Summary of the method: (§2)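 Hole-plate agar diffusion on nutrient agar (pH 6.2) seeded with the bacterial isolate (RCMB collection). 1 cm wells hold 100 μL of compound at 5 mg/ml in DMSO; DMSO-filled wells serve as controls. Plates are held 1 h at 4 °C, then incubated at 37 °C. Inhibition zone diameter is read after 24-48 h. Amoxicilline is the reference.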

Aspergillus niger [5] = assay: Antifungal activity against Aspergillus niger at 100 ug after 24 to 48 hrs by diffusion agar technique; conditions: read-out: IZ; summary of the method: as §1
[6] = tested on: Syncephalastrum racemosum; assay: Antifungal activity against Syncephalastrum racemosum at 100 ug after 24 to 48 hrs by diffusion agar technique; conditions: read-out: IZ; summary of the method: as §1
Aspergillus fumigatus [7] = assay: Antifungal activity against Aspergillus fumigatus at 100 ug after 24 to 48 hrs by diffusion agar technique; conditions: read-out: IZ; summary of the method: as §1
Bacillus subtilis [8] = assay: Antibacterial activity against Bacillus subtilis at 100 ug after 24 to 48 hrs by diffusion agar technique; conditions: read-out: IZ; summary of the method: as §2
Bacillus subtilis [9] = assay: Antimicrobial activity against Bacillus subtilis by serial dilution technique
Escherichia coli = assay: Antibacterial activity against Escherichia coli at 100 ug after 24 to 48 hrs by diffusion agar technique; conditions: read-out: IZ; summary of the method: as §2
Candida albicans [10] = assay: Antimicrobial activity against Candida albicans by serial dilution technique
Pseudomonas aeruginosa = assay: Antibacterial activity against Pseudomonas aeruginosa at 100 ug after 24 to 48 hrs by diffusion agar technique; conditions: read-out: IZ; summary of the method: as §2
Staphylococcus aureus [11] = assay: Antimicrobial activity against Staphylococcus aureus by serial dilution technique
Aspergillus fumigatus [12] = assay: Antimicrobial activity against Aspergillus fumigatus by serial dilution technique
[13] = tested on: Syncephalastrum racemosum; assay: Antimicrobial activity against Syncephalastrum racemosum by serial dilution technique
Penicillium italicum [14] = assay: Antimicrobial activity against Penicillium italicum by serial dilution technique

MIC (Aspergillus niger [1]) | MIC (Bacillus subtilis [9]) | MIC (Candida albicans [10]) | MIC (Staphylococcus aureus [11]) | MIC (Aspergillus fumigatus [12]) | MIC [13] | MIC (Penicillium italicum [14]) | SMILES | zone of inhibition at 100 µg/disc (Candida albicans [2]) | zone of inhibition at 100 µg/disc (Penicillium italicum [3]) | zone of inhibition at 100 µg/disc (Staphylococcus aureus [4]) | zone of inhibition at 100 µg/disc (Aspergillus niger [5]) | zone of inhibition at 100 µg/disc [6] | zone of inhibition at 100 µg/disc (Aspergillus fumigatus [7]) | zone of inhibition at 100 µg/disc (Bacillus subtilis [8]) | zone of inhibition at 100 µg/disc (Escherichia coli) | zone of inhibition at 100 µg/disc (Pseudomonas aeruginosa)
250 mg/L (≈ 979 µM) |  |  |  |  |  |  | CCO/C=C(\C#N)C(=O)c1oc2ccccc2c1C | 10 mm | 10 mm | 13 mm | 18 mm | 22 mm | 19 mm | 7 mm |  | 
 | 250 mg/L (≈ 864 µM) |  |  |  |  |  | Cc1c(-c2cc(N)n(-c3ccccc3)n2)oc2ccccc12 | 9 mm |  | 4 mm | 7 mm |  | 10 mm | 25 mm | 5 mm | 
 |  | 250 mg/L (≈ 740 µM) |  |  |  |  | Cc1c(C(=O)/C(C#N)=N/Nc2ccc(Cl)cc2)oc2ccccc12 | 16 mm |  | 5 mm |  |  |  |  |  | 
 |  |  | 500 mg/L (≈ 1040 µM) |  |  |  | Cc1c(C(=O)NN/C=C(\NNC(=O)c2oc3ccccc3c2C)c2ccccc2)oc2ccccc12 |  |  | 15 mm |  |  |  | 14 mm | 5 mm | 6 mm
 |  |  |  | 500 mg/L (≈ 971 µM) |  |  | Cc1c(C(=O)NN/C=C(\NNC(=O)c2oc3ccccc3c2C)c2ccc(Cl)cc2)oc2ccccc12 |  |  | 4 mm | 5 mm | 6 mm | 10 mm | 4 mm | 3 mm | 
 | 125 mg/L (≈ 548 µM) |  |  |  |  |  | Cc1c(C(=O)/C(C#N)=N/O)oc2ccccc12 | 18 mm |  | 15 mm | 12 mm |  | 8 mm | 20 mm | 8 mm | 
 |  | 50 mg/L (≈ 158 µM) |  |  |  |  | Cc1ccc(N/N=C(\C#N)C(=O)c2oc3ccccc3c2C)cc1 | 20 mm |  | 4 mm |  |  | 12 mm | 6 mm |  | 
 |  |  |  |  | 50 mg/L (≈ 224 µM) |  | Cc1c(-c2n[nH]cc2C#N)oc2ccccc12 | 12 mm |  | 10 mm | 6 mm | 30 mm | 20 mm | 18 mm |  | 
 |  |  |  |  | 50 mg/L (≈ 144 µM) | 50 mg/L (≈ 144 µM) | Cc1c(C(=O)NNC(=O)c2oc3ccccc3c2C)oc2ccccc12 | 6 mm | 12 mm | 3 mm | 13 mm | 18 mm | 4 mm | 12 mm |  | 
 |  |  |  |  | 250 mg/L (≈ 847 µM) |  | Cc1c(C(=O)Nc2ccccc2C(=O)O)oc2ccccc12 |  | 13 mm | 3 mm |  | 22 mm |  | 12 mm |  | 
 |  |  |  |  | 250 mg/L (≈ 902 µM) |  | Cc1c(-c2nc3ccccc3c(=O)o2)oc2ccccc12 | 7 mm | 6 mm | 4 mm | 5 mm | 18 mm | 8 mm | 8 mm |  | 8 mm
 |  |  |  |  |  |  | CC1(C)S[C@@H]2[C@H](NC(=O)[C@H](N)c3ccc(O)cc3)C(=O)N2[C@H]1C(=O)O [AMOXICILLIN] |  |  | 30 mm |  |  |  | 25 mm | 30 mm | 20 mm
 |  |  |  |  |  |  | CN(C/C=C/C#CC(C)(C)C)Cc1cccc2ccccc12 [TERBINAFINE] | 30 mm | 20 mm |  | 25 mm | 35 mm | 30 mm |  |  | 
